# From ChEMBL document CHEMBL1149770, “Synthesis and antimicrobial studies of novel dichlorofluorophenyl containing aminotriazolothiadiazines” (2008)
# Key:
# Candida albicans [1] = test: Antifungal activity against Candida albicans after 48 hrs […]; format: functional
# Staphylococcus aureus [2] = test: Antibacterial activity against Staphylococcus aureus ATCC 25923 after 24 hrs by broth dilution technique; format: functional; details: ATCC 25923, 24 h
# Procedure, shortened: (§1)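 MIC by broth dilution in nutrient broth with logarithmic serial twofold dilutions of compound. Inoculum approx. 5×10^5 c.f.u actively dividing bacteria. Incubated 24 h at 37 °C, growth monitored visually and spectrophotometrically. MIC taken as the lowest concentration (highest dilution) arresting growth. Ciprofloxacin reference.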
# Aspergillus flavus [3] = test: Antifungal activity against Aspergillus flavus assessed as inhibition zone diameter […] by agar dilution method; format: functional
# Procedure, shortened: (§2)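 Compounds in DMSO placed in punched wells on Sabouraud agar (peptone, glucose, agar, pH 5.7) lawned with saline spore suspension. Plates pre-dried 1 h at 37 °C. Controls in triplicate, incubation at 37 °C for 3-4 days, then inhibition zone diameter read in mm. Amphotericin B reference.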
# Pseudomonas aeruginosa [4] = test: Antibacterial activity against Pseudomonas aeruginosa ATCC 27853 after 24 hrs by broth dilution technique; format: functional; details: ATCC 27853, 24 h; procedure, shortened: as §1
# Pseudomonas aeruginosa [5] = test: Antibacterial activity against Pseudomonas aeruginosa ATCC 27853 assessed as inhibition zone diameter after 24 hrs […]; format: functional
# Procedure, shortened: (§3)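 Disc diffusion on nutrient agar. Inoculum 1-2 × 10^7 c.f.u/ml (0.5 McFarland) spread over the plate surface. Sterile 6.25 mm filter-paper discs soaked in a known concentration of compound. Solvent and growth controls included. Plates incubated inverted 24 h at 37 °C, then inhibition zone diameter measured in mm. Ciprofloxacin reference.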
# Talaromyces marneffei [6] = test: Antifungal activity against Penicillium marneffei after 48 hrs […]; format: functional
# Escherichia coli = test: Antibacterial activity against Escherichia coli ATCC 25922 after 24 hrs by broth dilution technique; format: functional; details: ATCC 25922, 24 h; procedure, shortened: as §1
# Streptococcus pyogenes [7] = test: Antibacterial activity against Streptococcus pyogenes after 24 hrs by broth dilution technique; format: functional; procedure, shortened: as §1
# Klebsiella pneumoniae [8] = test: Antibacterial activity against Klebsiella pneumoniae after 24 hrs by broth dilution technique; format: functional; procedure, shortened: as §1
# [9] = test system: Trichophyton mentagrophytes; test: Antifungal activity against Trichophyton mentagrophytes after 48 hrs […]; format: functional
# Aspergillus fumigatus [10] = test: Antifungal activity against Aspergillus fumigatus after 48 hrs […]; format: functional
# Aspergillus fumigatus [11] = test: Antifungal activity against Aspergillus fumigatus assessed as inhibition zone diameter […] by agar dilution method; format: functional; procedure, shortened: as §2
# Staphylococcus aureus [12] = test: Antibacterial activity against Staphylococcus aureus ATCC 25923 assessed as inhibition zone diameter after 24 hrs […]; format: functional; procedure, shortened: as §3
# Aspergillus flavus [13] = test: Antifungal activity against Aspergillus flavus after 48 hrs […]; format: functional
# Streptococcus pyogenes [14] = test: Antibacterial activity against Streptococcus pyogenes assessed as inhibition zone diameter after 24 hrs by disc diffusion method
# Klebsiella pneumoniae [15] = test: Antibacterial activity against Klebsiella pneumoniae assessed as inhibition zone diameter after 24 hrs […]; format: functional; procedure, shortened: as §3
# Candida albicans [16] = test: Antifungal activity against Candida albicans assessed as inhibition zone diameter […] by agar dilution method; format: functional; procedure, shortened: as §2
# Talaromyces marneffei [17] = test: Antifungal activity against Penicillium marneffei assessed as inhibition zone diameter […] by agar dilution method; format: functional; procedure, shortened: as §2
# [18] = test system: Trichophyton mentagrophytes; test: Antifungal activity against Trichophyton mentagrophytes assessed as inhibition zone diameter […] by agar dilution method; format: functional; procedure, shortened: as §2
SMILES,MIC (Candida albicans [1]) [µg/mL],MIC (Staphylococcus aureus [2]) [µg/mL],MIC (Pseudomonas aeruginosa [4]) [µg/mL],MIC (Talaromyces marneffei [6]) [µg/mL],MIC (Escherichia coli) [µg/mL],MIC (Streptococcus pyogenes [7]) [µg/mL],MIC (Klebsiella pneumoniae [8]) [µg/mL],MIC [9] [µg/mL],MIC (Aspergillus fumigatus [10]) [µg/mL],MIC (Aspergillus flavus [13]) [µg/mL],inhibition zone (IZ) (Aspergillus flavus [3]) [mm],inhibition zone (IZ) (Pseudomonas aeruginosa [5]) [mm],inhibition zone (IZ) (Aspergillus fumigatus [11]) [mm],inhibition zone (IZ) (Staphylococcus aureus [12]) [mm],inhibition zone (IZ) (Streptococcus pyogenes [14]) [mm],inhibition zone (IZ) (Klebsiella pneumoniae [15]) [mm],inhibition zone (IZ) (Candida albicans [16]) [mm],inhibition zone (IZ) (Talaromyces marneffei [17]) [mm],inhibition zone (IZ) [18] [mm]
Nn1c(SCC(=O)Nc2c(Cl)cccc2Cl)nnc1-c1cc(F)c(Cl)cc1Cl,12.5,6.25,12.5,12.5,12.5,6.25,6.25,25,12.5,6.25,17,23,15,18,19,21,12,13,10
Nn1c(SCC(=O)Nc2ccc(F)c(Cl)c2)nnc1-c1cc(F)c(Cl)cc1Cl,12.5,6.25,6.25,6.25,6.25,6.25,6.25,12.5,12.5,25,8,31,16,24,23,20,15,20,11
Cc1ccc(NC(=O)CSc2nnc(-c3cc(F)c(Cl)cc3Cl)n2N)c(C)c1,12.5,6.25,6.25,25,6.25,6.25,25,6.25,25,25,10,30,8,17,18,10,14,9,12

# The next compounds have a lower MIC (Candida albicans [1]) than those just listed; values first:
MIC (Candida albicans [1]) [µg/mL],MIC (Staphylococcus aureus [2]) [µg/mL],MIC (Pseudomonas aeruginosa [4]) [µg/mL],MIC (Talaromyces marneffei [6]) [µg/mL],MIC (Escherichia coli) [µg/mL],MIC (Streptococcus pyogenes [7]) [µg/mL],MIC (Klebsiella pneumoniae [8]) [µg/mL],MIC [9] [µg/mL],MIC (Aspergillus fumigatus [10]) [µg/mL],MIC (Aspergillus flavus [13]) [µg/mL],SMILES,inhibition zone (IZ) (Aspergillus flavus [3]) [mm],inhibition zone (IZ) (Pseudomonas aeruginosa [5]) [mm],inhibition zone (IZ) (Aspergillus fumigatus [11]) [mm],inhibition zone (IZ) (Staphylococcus aureus [12]) [mm],inhibition zone (IZ) (Streptococcus pyogenes [14]) [mm],inhibition zone (IZ) (Klebsiella pneumoniae [15]) [mm],inhibition zone (IZ) (Candida albicans [16]) [mm],inhibition zone (IZ) (Talaromyces marneffei [17]) [mm],inhibition zone (IZ) [18] [mm]
6.25,6.25,6.25,6.25,6.25,6.25,6.25,6.25,6.25,6.25,Nn1c(SCC(=O)Nc2ccc(F)cc2)nnc1-c1cc(F)c(Cl)cc1Cl,21,30,19,23,22,21,19,24,17
6.25,6.25,12.5,12.5,12.5,6.25,12.5,6.25,6.25,12.5,Cc1cccc(NC(=O)CSc2nnc(-c3cc(F)c(Cl)cc3Cl)n2N)c1C,15,20,20,20,24,17,18,15,16
